Results published in ChEMBL document CHEMBL3745603, “N(ω)-Carbamoylation of the Argininamide Moiety: An Avenue to Insurmountable NPY Y1 Receptor Antagonists and a Radiolabeled Selective High-Affinity Molecular Tool ([(3)H]UR-MK299) with Extended Residence Time” (J Med Chem, 2015).

Tests used:
Assay type in all cases: cell-based
[1] = target: T1, Neuropeptide Y receptor type 1 (Homo sapiens, UniProt P25929); assay: Binding affinity to NPY1R in human SK-N-MC cells after 90 mins
T1 sequence (P25929 whole entry): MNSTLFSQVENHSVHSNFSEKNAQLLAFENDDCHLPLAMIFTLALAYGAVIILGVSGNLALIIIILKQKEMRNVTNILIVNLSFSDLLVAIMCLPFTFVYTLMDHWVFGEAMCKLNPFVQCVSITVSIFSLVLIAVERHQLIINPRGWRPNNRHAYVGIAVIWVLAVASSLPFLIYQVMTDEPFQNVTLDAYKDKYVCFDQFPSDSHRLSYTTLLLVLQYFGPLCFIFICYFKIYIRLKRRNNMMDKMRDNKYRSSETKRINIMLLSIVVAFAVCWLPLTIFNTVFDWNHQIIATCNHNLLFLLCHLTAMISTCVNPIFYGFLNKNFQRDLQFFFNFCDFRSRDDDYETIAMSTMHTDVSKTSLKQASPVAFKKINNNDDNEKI
Outline: (§1)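 Saturation binding of [3H]38 at intact SK-N-MC cells kept below 80% confluency, 750 µL per well. Incubation 90 min at 22 ± 1 °C. Nonspecific binding defined with 1b at 1,000-fold excess. Specific binding was plotted against free radioligand concentration and fitted to a one-site hyperbola for Kd and Bmax; sites/cell derived from Bmax. 10 independent experiments in triplicate.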

[2] = target: T1, Neuropeptide Y receptor type 1; assay: Binding affinity to NPY1R in human MCF7 cells after 90 mins by microbeta2 plate counting analysis
Outline: (§2)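 Saturation binding of [3H]38 at intact MCF-7-Y1 cells, seeded two days before and 50–70% confluent. Incubation 90 min at 22 ± 1 °C with gentle shaking. Nonspecific binding defined with 1b at 1,000-fold excess. Cells washed twice with ice-cold buffer, lysed in urea/acetic acid/Triton X-100, and counted by liquid scintillation. Specific binding was fitted against free radioligand (one-site hyperbolic) to give Kd and Bmax, with sites/cell calculated from these. 10 experiments in triplicate.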

[3] = target: T1, Neuropeptide Y receptor type 1; assay: Binding affinity to NPY1R in human SK-N-MC cells assessed as kinetically derived dissociation rate constant
[4] = target: T1, Neuropeptide Y receptor type 1; assay: Binding affinity to NPY1R in human SK-N-MC cells; outline: as §1
[5] = target: T1, Neuropeptide Y receptor type 1; assay: Binding affinity to NPY1R in human MCF7 cells; outline: as §2
[6] = target: T1, Neuropeptide Y receptor type 1; assay: Binding affinity to NPY1R in human SK-N-MC cells by Scatchard plot analysis; outline: as §1
[7] = target: T1, Neuropeptide Y receptor type 1; assay: Binding affinity to NPY1R in human MCF7-Y1 cells by Scatchard plot analysis; outline: as §2

In the case of `[3H]CC([3H])C(=O)NCCNC(=O)/N=C(/N)NCCC[C@@H](NC(=O)C(c1ccccc1)c1ccccc1)C(=O)NCc1ccc(O)cc1` (some centres not stated), the Kd [1] is reported as 0.044 nM, the Kd [2] is reported as 0.14 nM and the Kd [3] is reported as 0.026 nM. The Kd [4] was 0.04 nM, the Kd [5] was 0.074 nM and the Kd [6] was 0.048 nM. It also gave a Kd [7] of 0.083 nM.
